The values below come from publication PMC3082393 (Journal of medicinal chemistry, 2011).

For one data set, the system named is H460 and T29Kt1 cells. In words: Structure-activity statements from the cell viability assay. Further details: species or system human. Particulars: based on IC50 values of Table 1.
The test system of data set [1] is cancer cells that were highly susceptible to oncrasin-1. As to conditions: cancer cells highly susceptible to oncrasin-1; cited from earlier work.
Another data set relates to CDK7. Particulars: ref Our previous study; cited from earlier work.
A further data set has as its system CDK9. Particulars: ref Our previous study; cited from earlier work.
In data set [2] the test system is phosphorylation of the CTD of RNA polymerase II. Particulars: cited from earlier work.
A further data set relates to T29 and T29Kt1 cells. In words: Levels of compound 34 in cells after treatment. In kind it is cell-based. Particulars: 10 μM, all time points up to 5 h after treatment, normalized with protein amount. In short, it runs like this: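 T29 and T29Kt1 cells at 80–90% confluence were given 10 μM test compound and collected by trypsin at time points up to 5 h. After a PBS wash, cells were lysed (M-PER) and homogenised, and supernatant protein was measured by BCA. Supernatant was deproteinised with 2 volumes of acetonitrile, spun at 4°C and concentrated under nitrogen. Drug was quantified by C18 HPLC (acetonitrile/water gradient, 230 nm) against an indole-methanol internal standard, then normalised to protein.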

On to `COCc1cn(Cc2ccc(Cl)cc2)c2ccccc12` [Compound 59, 1-[(4-chlorophenyl)methyl]-1H-indole-3-methoxymethane], for which, in the data set on H460 and T29Kt1 cells, the “Antitumor activity (structure-activity statement in words)” value is on record as “dramatic loss of activity”.

With `Cc1ccc(Cn2cc(CO)c3cc(F)ccc32)cc1` [Compound 55, 1-[(4-methylphenyl)methyl]-5-fluoro-1H-indole-3-methanol], the “Antitumor activity (structure-activity statement in words)” value with H460 and T29Kt1 cells is “best potency”.

With `OCc1c[nH]c2ccccc12` [indole-3-carbinol], the Antitumor activity entry in data set [1] is recorded as “did not have observable antitumor activity”.

For `Cc1cn(Cc2ccc(Cl)cc2)c2ccccc12` [Compound 66, 1-[(4-chlorophenyl)methyl]-1H-indole-3-methane], the “Antitumor activity (structure-activity statement in words)” value in the data set on H460 and T29Kt1 cells is on record as “dramatic reduction or complete loss of activity”.

As for `CC(O)c1cn(Cc2ccc(Cl)cc2)c2ccccc12` (stereo not shown) [Compound 58, 1-[1-[(4-chlorophenyl)methyl]-1H-indole-3-] ethanol], the “Antitumor activity (structure-activity statement in words)” value in the data set on H460 and T29Kt1 cells is given as “dramatic reduction or complete loss of activity”.

In the case of `Brc1cccc(Cn2cc(Cc3cn(Cc4cccc(Br)c4)c4ccccc34)c3ccccc32)c1` [Compound 69, bis[1-[(3-bromophenyl)methyl]-1H-indole-3-]methane], the “Antitumor activity (structure-activity statement in words)” value in the data set with H460 and T29Kt1 cells is “complete loss of antitumor activity”.

Take `OCCc1cn(Cc2ccc(Cl)cc2)c2ccccc12` [Compound 56, 2-[1-[(4-chlorophenyl)methyl]-1H-indole-3-]ethanol]: in the data set with H460 and T29Kt1 cells, the “Antitumor activity (structure-activity statement in words)” value was “dramatic reduction or complete loss of activity”.

`OCc1cn(Cc2ccc(Cl)cc2)c2ccc(F)cc12` [Compound 51, 1-[(4-chlorophenyl)methyl]-5-fluoro-1H-indole-3-methanol]: in the data set on H460 and T29Kt1 cells, the “Antitumor activity (structure-activity statement in words)” value is “best potency”.

For `CC(C)Cn1cc(C=O)c2ccccc21` [Compound 22], the “Antitumor activity (structure-activity statement in words)” value with H460 and T29Kt1 cells is given as “complete or partial loss of activity”.

In the case of `O=C(O)c1cn(Cc2ccc(Cl)cc2)c2ccccc12` [Compound 63, 1-[(4-chlorophenyl)methyl]-1H-indole-3-carboxylic acid], the “Antitumor activity (structure-activity statement in words)” value in the data set on H460 and T29Kt1 cells is “dramatic reduction or complete loss of activity”.

For `OCCCc1cn(Cc2ccccc2)c2ccccc12` [Compound 57], in the data set on H460 and T29Kt1 cells, the “Antitumor activity (structure-activity statement in words)” value was “dramatic reduction or complete loss of activity”.

In the case of `O=Cc1cn(CCCOc2ccc(Cl)cc2)c2ccccc12` [Compound 15], the “Antitumor activity (structure-activity statement in words)” value in the data set on H460 and T29Kt1 cells was “retained its activity and selectivity”.

Take `CC(=O)OCc1cn(Cc2ccc(Cl)cc2)c2ccccc12` [Compound 60, 1-[(4-chlorophenyl)methyl]-1H-indole-3-methyl acetate]: the “Antitumor activity (structure-activity statement in words)” value in the data set with H460 and T29Kt1 cells is listed as “equipotent to compound 35”.

Consider `Clc1cccc(Cn2cc(Cc3cn(Cc4cccc(Cl)c4)c4ccccc34)c3ccccc32)c1` [Compound 68, bis[1-[(3-chlorophenyl)methyl]-1H-indole-3-]methane], for which, in the data set on H460 and T29Kt1 cells, the “Antitumor activity (structure-activity statement in words)” value is “complete loss of antitumor activity”.

Regarding `O=Cc1cn(Cc2ccc(Cl)cc2)c2ccccc12` [Oncrasin-1, 1-[(4-chlorophenyl)methyl]-1H-indole-3-carboxaldehyde], the “Direct inhibitory effect on CDK7” value with CDK7 is on record as “moderate”. Also, the “Direct inhibitory effect on CDK9” value with CDK9 is on record as “moderate”. The “CTD phosphorylation in sensitive cancer cell lines” value in data set [2] is on record as “suppressed phosphorylation”.

On to `OCc1cn(Cc2cccc(Cl)c2)c2ccccc12` [Compound 34, 1-[(3-chlorophenyl)methyl]-1H-indole-3-methanol], for which the “Level of compound in T29 cells relative to T29Kt1 cells” value in the data set on T29 and T29Kt1 cells was “twice”.

Take `O=C(O)c1cn(Cc2ccccc2)c2ccccc12` [Compound 62]: in the data set with H460 and T29Kt1 cells, the “Antitumor activity (structure-activity statement in words)” value was “dramatic reduction or complete loss of activity”.
